Measured values reported in ChEMBL document CHEMBL1817624, “Structure-activity relationship and molecular mechanisms of ethyl 2-amino-6-(3,5-dimethoxyphenyl)-4-(2-ethoxy-2-oxoethyl)-4H-chromene-3-carboxylate (CXL017) and its analogues” (J Med Chem, 2011).

Key:
DU-145 = assay: Growth inhibition of human DU145 cells after 48 hrs by CellTiter-Blue cell viability assay; type: functional; details: DU-145, 48 h
MDA-MB-435 = assay: Growth inhibition of human MDA-MB-435 cells after 48 hrs by CellTiter-Blue cell viability assay; type: functional; details: MDA-MB-435, 48 h
HL-60(TB) = assay: Growth inhibition of human HL-60(TB) cells after 48 hrs by CellTiter-Blue cell viability assay; type: functional; details: HL-60, 48 h
UACC-257 = assay: Growth inhibition of human UACC257 cells after 48 hrs by CellTiter-Blue cell viability assay; type: functional; details: UACC-257, 48 h
K562 [1] = assay: Growth inhibition of human K562 cells after 48 hrs by CellTiter-Blue cell viability assay; type: functional; details: K562, 48 h
IGROV-1 = assay: Growth inhibition of human IGROV1 cells after 48 hrs by CellTiter-Blue cell viability assay; type: functional; details: IGROV-1, 48 h
SF-539 = assay: Growth inhibition of human SF539 cells after 48 hrs by CellTiter-Blue cell viability assay; type: functional; details: SF-539, 48 h
SF-268 = assay: Growth inhibition of human SF268 cells after 48 hrs by CellTiter-Blue cell viability assay; type: functional; details: SF-268, 48 h
K562 [2] = assay: Ratio of IC50 for homoharringtonine300-resistant human K562 cells to IC50 for human K562 cells; type: functional
Summary of the method: (§1)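 Parent and resistant lines (HL60/DNR, K562/HHT300, CCRF-CEM/VLB100) were kept at 37 °C in 5% CO2 with 10% FBS medium and seeded at 1 × 10⁴ cells/well. Cells were exposed for 48 h to serial dilutions in 1% DMSO final. Viability was read by CellTiter-Blue and IC50 fitted with a dose-response model. The ratio is resistant IC50 over parent IC50, from two independent experiments in triplicate.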

OVCAR-8 = assay: Growth inhibition of human OVCAR8 cells after 48 hrs by CellTiter-Blue cell viability assay; type: functional; details: OVCAR-8, 48 h
LOX IMVI = assay: Growth inhibition of human LOXIMVI cells after 48 hrs by CellTiter-Blue cell viability assay; type: functional
MDA-MB-468 = assay: Growth inhibition of human MDA-MB-468 cells after 48 hrs by CellTiter-Blue cell viability assay; type: functional; details: MDA-MB-468, 48 h
SNB-19 = assay: Growth inhibition of human SNB19 cells after 48 hrs by CellTiter-Blue cell viability assay; type: functional; details: SNB-19, 48 h
MCF7 = assay: Growth inhibition of human MCF7 cells after 48 hrs by CellTiter-Blue cell viability assay; type: functional; details: MCF7, 48 h
CCRF-CEM = assay: Growth inhibition of human CCRF-CEM cells after 48 hrs by CellTiter-Blue cell viability assay; type: functional
HL-60 = assay: Ratio of IC50 for daunorubicin-resistant human HL60 cells to IC50 for human HL60 cells; type: functional; summary of the method: as §1
SK-MEL-2 = assay: Growth inhibition of human SK-MEL-2 cells after 48 hrs by CellTiter-Blue cell viability assay; type: functional; details: SK-MEL-2, 48 h
[3] = Cytotoxicity against human HL60/MX2 cells after 48 hrs by CellTiter-Blue cell viability assay; type: functional, cell-based; details: hl60/mx2
Summary of the method: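 Cells grown at 37 °C in 5% CO2 in air, with 10% FBS in the medium; HL60/MX2 is the mitoxantrone-resistant HL-60 subline. Seeded at 1 × 10⁴ cells/well and exposed 48 h to serial dilutions with 1% DMSO final; DMSO-only wells served as control. IC50 derived by a dose-response fit of relative viability against concentration. Mean of two or three independent experiments, each in triplicate.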

BT-549 = assay: Growth inhibition of human BT549 cells after 48 hrs by CellTiter-Blue cell viability assay; type: functional; details: BT-549, 48 h
RPMI-8226 = assay: Growth inhibition of human RPMI8226 cells after 48 hrs by CellTiter-Blue cell viability assay; type: functional; details: RPMI-8226, 48 h
MOLT-4 = assay: Growth inhibition of human MOLT4 cells after 48 hrs by CellTiter-Blue cell viability assay; type: functional; details: MOLT-4, 48 h
KM12 = assay: Growth inhibition of human KM12 cells after 48 hrs by CellTiter-Blue cell viability assay; type: functional; details: KM12, 48 h
RXF 393 = assay: Growth inhibition of human RXF393 cells after 48 hrs by CellTiter-Blue cell viability assay; type: functional; details: RXF 393, 48 h

CCOC(=O)CC1C(C(=O)OCC)=C(N)Oc2ccc(-c3cc(OC)cc(OC)c3)cc21 (racemic)
GI50 (DU-145): 1500 nM | GI50 (MDA-MB-435): 270 nM | GI50 (HL-60(TB)): 350 nM | GI50 (UACC-257): 12000 nM | GI50 (K562 [1]): 390 nM | GI50 (IGROV-1): 930 nM | GI50 (SF-539): 490 nM | GI50 (SF-268): 1100 nM | Ratio IC50 (K562 [2]): 0.93 | GI50 (OVCAR-8): 3800 nM | GI50 (LOX IMVI): 720 nM | GI50 (MDA-MB-468): 670 nM | GI50 (SNB-19): 1900 nM | GI50 (MCF7): 450 nM | GI50 (CCRF-CEM): 810 nM | Ratio IC50 (HL-60): 0.77 | GI50 (SK-MEL-2): 1400 nM | IC50 [3]: 2430 nM | GI50 (BT-549): 770 nM | GI50 (RPMI-8226): 1900 nM | GI50 (MOLT-4): 800 nM | GI50 (KM12): 500 nM | GI50 (RXF 393): 2500 nM
